How the values were obtained:
[1] = Antiproliferative activity against human DU145 cells assessed as reduction in cell viability after 3 days by WST-1 cell proliferation assay; format: functional, cell-based; settings: DU-145, 72 h
How it was run: (§1)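 Cells from ATCC; PC-3 and LNCaP grown in RPMI-1640, DU145 in EMEM, each with 10% FBS and 1% penicillin/streptomycin, 37 °C, 5% CO2. 3,200 cells per well, treated at 5 concentrations for 3 days with 0.25% DMSO as vehicle control. WST-1 reagent added, 3 h at 37 °C, absorbance read at 430 nm. IC50 from linear fit of at least five doses, mean of at least triplicates.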

PC-3 [2] = test: Induction of apoptosis in human PC3 cells assessed as apoptotic cells at 30 uM after 16 hrs by F2N12S/Sytox A advanced staining based flow cytometry (reference value: 3%); format: functional
[3] = Cell cycle arrest in human PC3 cells assessed as accumulation at S phase at 20 uM after 30 hrs by propidium iodide staining based flow cytometry (reference value: 5%); format: functional; settings: PC-3
How it was run: (§2)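 PC-3 cells (RPMI-1640, 10% FBS), 200,000 per well, allowed 3 h to attach, then exposed to compound with DMSO as vehicle control. Attached and floating cells collected at 24 and 30 h, fixed in cold 80% ethanol for 30 min at 4 °C, treated with RNase for 30 min at 37 °C, and stained with propidium iodide. DNA content read by flow cytometry within 0.5–1 h.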

PC-3 [4] = test: Induction of apoptosis in human PC3 cells assessed as apoptotic cells at 10 uM after 16 hrs by F2N12S/Sytox A advanced staining based flow cytometry (reference value: 3%); format: functional
PC-3 [5] = test: Induction of apoptosis in human PC3 cells assessed as viable cells at 20 uM after 16 hrs by F2N12S/Sytox A advanced staining based flow cytometry (reference value: 86%); format: functional; settings: PC-3, 16 h, read-out: Activity
LNCaP [6] = test: Antiproliferative activity against human LNCAP cells assessed as reduction in cell viability after 3 days by WST-1 cell proliferation assay; format: functional, cell-based; settings: 72 h; how it was run: as §1
PC-3 [7] = test: Induction of apoptosis in human PC3 cells assessed as necrotic cells at 40 uM after 16 hrs by F2N12S/Sytox A advanced staining based flow cytometry (reference value: 11%); format: functional
[8] = Cell cycle arrest in human PC3 cells assessed as accumulation at G2 phase at 20 uM after 24 hrs by propidium iodide staining based flow cytometry (reference value: 34%); format: functional; settings: PC-3; how it was run: as §2
PC-3 [9] = test: Induction of apoptosis in human PC3 cells assessed as viable cells at 10 uM after 16 hrs by F2N12S/Sytox A advanced staining based flow cytometry (reference value: 86%); format: functional; settings: PC-3, 16 h, read-out: Activity
[10] = Antiproliferative activity against human PC3 cells assessed as reduction in cell viability after 3 days by WST-1 cell proliferation assay; format: functional, cell-based; settings: PC-3, 72 h; how it was run: as §1
[11] = Cell cycle arrest in human PC3 cells assessed as accumulation at G0/G1 phase at 20 uM after 24 hrs by propidium iodide staining based flow cytometry (reference value: 49%); format: functional; settings: PC-3; how it was run: as §2
[12] = Cell cycle arrest in human PC3 cells assessed as accumulation at S phase at 20 uM after 24 hrs by propidium iodide staining based flow cytometry (reference value: 8%); format: functional; settings: PC-3; how it was run: as §2
[13] = Potency index, ratio of silibinin IC50 to compound IC50 for antiproliferative activity against human DU145 cells; format: functional, DU-145
How it was run: (§3)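 Ratio of silibinin IC50 to derivative IC50. Both come from the 3-day WST-1 assay run in parallel (5 doses, absorbance at 430 nm, IC50 from linear fit, at least triplicates).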

PC-3 [14] = test: Induction of apoptosis in human PC3 cells after 16 hrs by F2N12S/Sytox A advanced staining based flow cytometry; format: functional, cell-based
[15] = Cell cycle arrest in human PC3 cells assessed as accumulation at M phase at 20 uM after 24 hrs by propidium iodide staining based flow cytometry (reference value: 8%); format: functional; settings: PC-3; how it was run: as §2
PC-3 [16] = test: Induction of apoptosis in human PC3 cells assessed as viable cells at 30 uM after 16 hrs by F2N12S/Sytox A advanced staining based flow cytometry (reference value: 86%); format: functional; settings: PC-3, 16 h, read-out: Activity
PC-3 [17] = test: Induction of apoptosis in human PC3 cells assessed as necrotic cells at 20 uM after 16 hrs by F2N12S/Sytox A advanced staining based flow cytometry (reference value: 11%); format: functional
PC-3 [18] = test: Induction of apoptosis in human PC3 cells assessed as necrotic cells at 10 uM after 16 hrs by F2N12S/Sytox A advanced staining based flow cytometry (reference value: 11%); format: functional
PC-3 [19] = test: Induction of apoptosis in human PC3 cells assessed as apoptotic cells at 40 uM after 16 hrs by F2N12S/Sytox A advanced staining based flow cytometry (reference value: 3%); format: functional
[20] = Potency index, ratio of silibinin IC50 to compound IC50 for antiproliferative activity against human PC3 cells; format: functional, PC-3; how it was run: as §3
PC-3 [21] = test: Induction of apoptosis in human PC3 cells assessed as apoptotic cells at 20 uM after 16 hrs by F2N12S/Sytox A advanced staining based flow cytometry (reference value: 3%); format: functional
[22] = Cell cycle arrest in human PC3 cells assessed as accumulation at M phase at 20 uM after 30 hrs by propidium iodide staining based flow cytometry (reference value: 5%); format: functional; settings: PC-3; how it was run: as §2
[23] = Cell cycle arrest in human PC3 cells assessed as accumulation at G2 phase at 20 uM after 30 hrs by propidium iodide staining based flow cytometry (reference value: 30%); format: functional; settings: PC-3; how it was run: as §2
PC-3 [24] = test: Induction of apoptosis in human PC3 cells assessed as viable cells at 50 uM after 16 hrs by F2N12S/Sytox A advanced staining based flow cytometry (reference value: 86%); format: functional; settings: PC-3, 16 h, read-out: Activity
LNCaP [25] = test: Potency index, ratio of silibinin IC50 to compound IC50 for antiproliferative activity against human LNCAP cells; format: functional; how it was run: as §3
PC-3 [26] = test: Induction of apoptosis in human PC3 cells assessed as necrotic cells at 30 uM after 16 hrs by F2N12S/Sytox A advanced staining based flow cytometry (reference value: 11%); format: functional
PC-3 [27] = test: Induction of apoptosis in human PC3 cells assessed as apoptotic cells at 50 uM after 16 hrs by F2N12S/Sytox A advanced staining based flow cytometry (reference value: 3%); format: functional
PC-3 [28] = test: Induction of apoptosis in human PC3 cells assessed as necrotic cells at 50 uM after 16 hrs by F2N12S/Sytox A advanced staining based flow cytometry (reference value: 11%); format: functional
PC-3 [29] = test: Induction of apoptosis in human PC3 cells assessed as viable cells at 40 uM after 16 hrs by F2N12S/Sytox A advanced staining based flow cytometry (reference value: 86%); format: functional; settings: PC-3, 16 h, read-out: Activity
[30] = Cell cycle arrest in human PC3 cells assessed as accumulation at G0/G1 phase at 20 uM after 30 hrs by propidium iodide staining based flow cytometry (reference value: 55%); format: functional; settings: PC-3; how it was run: as §2

Compound CCOc1cc(O)c2c(=O)c(O)c(-c3ccc4c(c3)OC(c3ccc(O)c(OC)c3)C(CO)O4)oc2c1 (stereo not given) has an IC50 [1] of 7.59 µM, an Activity (PC-3 [2]) of 68% and an Activity [3] of 6%. The Activity (PC-3 [4]) was 9%, the viability at 20 µM (PC-3 [5]) was 49% and the IC50 (LNCaP [6]) was 2.58 µM. It also gave an Activity (PC-3 [7]) of 25%, an Activity [8] of 23% and a viability at 10 µM (PC-3 [9]) of 84%. The IC50 [10] was 3.25 µM, the Activity [11] was 62% and the Activity [12] was 7%. The “Ratio IC50” value [13] was 12, the Activity (PC-3 [14]) was “Dose-dependent effect” and the Activity [15] was 7%. The viability at 30 µM (PC-3 [16]) was 11%, the Activity (PC-3 [17]) was 13% and the Activity (PC-3 [18]) was 7%. For the same compound, the Activity (PC-3 [19]) was 71%, the “Ratio IC50” value [20] was 22 and the Activity (PC-3 [21]) was 38%. It also gave an Activity [22] of 6%, an Activity [23] of 25% and a viability at 50 µM (PC-3 [24]) of 7%. For the same compound, the “Ratio IC50” value (LNCaP [25]) was 17, the Activity (PC-3 [26]) was 25% and the Activity (PC-3 [27]) was 66%. For the same compound, the Activity (PC-3 [28]) was 27%, the viability at 40 µM (PC-3 [29]) was 4% and the Activity [30] was 61%.
